# Where “and” joins values, the source holds several entries; their conditions need not be identical. Equal entries are not always repeated.
# Key:
# [1] = The compound was tested for the increase in thermal melting of d(CGCGAATTCGCG)2.
# Nucleic Acid [2] = tested on: Nucleic Acid
# Rattus norvegicus [3] = assay: Percentage control of Pneumocystis carinii pneumonia in immunosuppressed rat at 10 uM/Kg/d administered intravenously.; type: functional
# Procedure, shortened: (§1)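 Immunosuppressed rats with Pneumocystis carinii pneumonia were given test agent intravenously. The read-out was cysts per g of lung tissue, expressed as percent of pooled saline-treated controls (n = 46). Values below 1% of control fall within experimental error.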
# Rattus norvegicus [4] = assay: Toxicity in immunosuppressed rat after administration of 10 uM/Kg/d.; type: organism-based; settings: in vivo
# Procedure, shortened: (§2)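 Immunosuppressed rats with Pneumocystis carinii pneumonia; compounds given intravenously at the daily dose named in each line. Toxicity scored on a five-level scale from 0 to 5+; the paper calls the scores anecdotal rather than definitive. The same study scored lung cysts per gram against pooled saline controls (n = 46).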
# Rattus norvegicus [5] = assay: Percentage control of Pneumocystis carinii pneumonia in immunosuppressed rat at 0.25 uM/Kg/d administered intravenously; type: functional; procedure, shortened: as §1
# Rattus norvegicus [6] = assay: Percentage control of Pneumocystis carinii pneumonia in immunosuppressed rat at 10 uM/Kg/d administered intravenously; type: functional; procedure, shortened: as §1
# Rattus norvegicus [7] = assay: Percentage control of Pneumocystis carinii pneumonia in immunosuppressed rat at 20 uM/Kg/d administered intravenously; type: functional; procedure, shortened: as §1
# Rattus norvegicus [8] = assay: Percentage control of Pneumocystis carinii pneumonia in immunosuppressed rat at 5 uM/Kg/d administered intravenously; type: functional; procedure, shortened: as §1
# Rattus norvegicus [9] = assay: Toxicity in immunosuppressed rat after administration of 5 uM/Kg/d; type: organism-based; settings: in vivo; procedure, shortened: as §2
# Rattus norvegicus [10] = assay: Toxicity in immunosuppressed rat after administration of 0.2 5 uM/Kg/d; type: organism-based; settings: in vivo; procedure, shortened: as §2
# Rattus norvegicus [11] = assay: Toxicity in immunosuppressed rat after administration of 10 uM/Kg/d; type: organism-based; settings: in vivo; procedure, shortened: as §2
# Rattus norvegicus [12] = assay: Toxicity in immunosuppressed rat after administration of 1 uM/kg/day; type: organism-based; settings: in vivo; procedure, shortened: as §2
# Rattus norvegicus [13] = assay: Percentage control of Pneumocystis carinii pneumonia in immunosuppressed rat at 22 uM/Kg/d administered intravenously; type: functional; procedure, shortened: as §1
# Nucleic Acid [14] = tested on: Nucleic Acid; remark: listed apart in the source
# Rattus norvegicus [15] = assay: Percentage control of Pneumocystis carinii pneumonia in immunosuppressed rat at 1 uM/Kg/d administered intravenously; type: functional; procedure, shortened: as §1
# Rattus norvegicus [16] = assay: Toxicity in immunosuppressed rat after administration of 1 uM/Kg/d.; type: organism-based; settings: in vivo; procedure, shortened: as §2
SMILES,ΔTm [1],ΔTm (Nucleic Acid [2]),Toxicity (Rattus norvegicus [4]),Control (Rattus norvegicus [6]),further results
c1cc(-c2coc(-c3ccc(C4=NCCN4)cc3)c2)ccc1C1=NCCN1,7.2,16.8,–,–,–
Cl.Cl.N=C(NC1CC1)c1ccc(-c2coc(-c3ccc(C(=N)NC4CC4)cc3)c2)cc1,10.9,23.2,0,–,Control (Rattus norvegicus [3]): 0.01%
CC(C)/N=C(/N)c1ccc(-c2coc(-c3ccc(/C(N)=N\C(C)C)cc3)c2)cc1.Cl.Cl,10.9,17.6,–,0.04% and 0.08%,Control (Rattus norvegicus [5]): 110.5%; Control (Rattus norvegicus [7]): 0%; Control (Rattus norvegicus [8]): 0.08%; Toxicity (Rattus norvegicus [9]): 0; Toxicity (Rattus norvegicus [10]): 0; Toxicity (Rattus norvegicus [11]): 0; Toxicity (Rattus norvegicus [12]): 0
CC(C)C/N=C(/N)c1ccc(-c2coc(-c3ccc(/C(N)=N\CC(C)C)cc3)c2)cc1,9.3,20.4,–,–,–
N=C(N)c1ccc(OCCCCCOc2ccc(C(=N)N)cc2)cc1 [PENTAMIDINE],4.8,–,–,–,Control (Rattus norvegicus [13]): 2.3%; ΔTm (Nucleic Acid [14]): 12.6
Cc1oc(-c2ccc(C(=N)N)cc2)c(C)c1-c1ccc(C(=N)N)cc1.Cl.Cl,6.5,17,–,0.89%,–
Cc1oc(-c2ccc(/C(N)=N\C(C)C)cc2)c(C)c1-c1ccc(/C(N)=N\C(C)C)cc1.Cl.Cl,5.4,12.5,0,24.43%,–
Cl.Cl.N=C(NC1CCCC1)c1ccc(-c2coc(-c3ccc(C(=N)NC4CCCC4)cc3)c2)cc1,13.6,20.4,0,0.16%,Control (Rattus norvegicus [15]): 1.79%; Toxicity (Rattus norvegicus [16]): 0
Cl.Cl.N=C(N)c1ccc(-c2coc(-c3ccc(C(=N)N)cc3)c2)cc1,9.1,19,–,0.3%,Toxicity (Rattus norvegicus [11]): 0

# — ChEMBL document CHEMBL1132248, “2,4-Diphenyl furan diamidines as novel anti-Pneumocystis carinii pneumonia agents” (J Med Chem, 1999)
